In ChEMBL document CHEMBL4118021, “Studies of TAK1-centered polypharmacology with novel covalent TAK1 inhibitors” (Bioorg Med Chem, 2017):
Calls of active or inactive are those of the source. The rule behind the calls is not given here.

Columns and labels:
[1] = target: SRSF protein kinase 1 (Homo sapiens) (UniProt Q96SB4); test: Inhibition of SRPK1 in human SKCO1 cells at 1 uM after 4 hrs using biotin labeled IIHTDIKPENILLSVNEQYIR probe by mass-spectrometric analysis relative to control; type: cell-based
How it was run: (§1)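 Live SK-CO-1 cells exposed to compound at 1 μM or DMSO for 4 h (KiNativ). Lysates then labeled with lysine-reactive ATP/ADP-biotin probe, and probe-labeled kinase peptides quantified by mass spectrometry. Percent inhibition of probe-dependent recovery calculated relative to DMSO-treated cells.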

[2] = target: Mitogen-activated protein kinase 10 (Homo sapiens) (UniProt P53779); test: Inhibition of JNK3 in human SKCO1 cells at 1 uM after 4 hrs using biotin labeled DLKPSNIVVK probe by mass-spectrometric analysis relative to control; type: cell-based
Sequence of Mitogen-activated protein kinase 10 (Homo sapiens) (P53779 whole entry): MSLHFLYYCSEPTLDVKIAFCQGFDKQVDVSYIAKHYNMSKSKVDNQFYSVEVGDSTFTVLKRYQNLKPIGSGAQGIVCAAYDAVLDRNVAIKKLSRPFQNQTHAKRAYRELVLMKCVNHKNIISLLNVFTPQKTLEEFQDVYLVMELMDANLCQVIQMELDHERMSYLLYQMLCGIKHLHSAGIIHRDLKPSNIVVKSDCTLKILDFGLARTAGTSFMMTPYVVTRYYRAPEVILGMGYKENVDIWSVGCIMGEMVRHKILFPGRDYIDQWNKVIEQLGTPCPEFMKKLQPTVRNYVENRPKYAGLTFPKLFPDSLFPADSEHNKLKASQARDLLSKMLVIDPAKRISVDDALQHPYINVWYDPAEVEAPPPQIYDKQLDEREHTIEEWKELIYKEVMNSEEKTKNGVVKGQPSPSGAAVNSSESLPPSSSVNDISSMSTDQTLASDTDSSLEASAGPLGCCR

NALM-6 = test: Antiproliferative activity against human NALM6 cells harboring NARS A146T mutant at […] to […] nM after 72 hrs by CellTiter-Glo assay; type: functional, cell-based
HEL = test: Antiproliferative activity against human HEL cells at […] to […] nM after 72 hrs by CellTiter-Glo assay; type: functional, cell-based
U-937 = test: Antiproliferative activity against human U937 cells at […] to […] nM after 72 hrs by CellTiter-Glo assay; type: functional, cell-based
[3] = target: T1, Mitogen-activated protein kinase kinase kinase 7 (Homo sapiens, UniProt O43318); test: Inhibition of TAK1 (unknown origin) by LanthaScreen assay
T1 sequence (O43318 whole entry): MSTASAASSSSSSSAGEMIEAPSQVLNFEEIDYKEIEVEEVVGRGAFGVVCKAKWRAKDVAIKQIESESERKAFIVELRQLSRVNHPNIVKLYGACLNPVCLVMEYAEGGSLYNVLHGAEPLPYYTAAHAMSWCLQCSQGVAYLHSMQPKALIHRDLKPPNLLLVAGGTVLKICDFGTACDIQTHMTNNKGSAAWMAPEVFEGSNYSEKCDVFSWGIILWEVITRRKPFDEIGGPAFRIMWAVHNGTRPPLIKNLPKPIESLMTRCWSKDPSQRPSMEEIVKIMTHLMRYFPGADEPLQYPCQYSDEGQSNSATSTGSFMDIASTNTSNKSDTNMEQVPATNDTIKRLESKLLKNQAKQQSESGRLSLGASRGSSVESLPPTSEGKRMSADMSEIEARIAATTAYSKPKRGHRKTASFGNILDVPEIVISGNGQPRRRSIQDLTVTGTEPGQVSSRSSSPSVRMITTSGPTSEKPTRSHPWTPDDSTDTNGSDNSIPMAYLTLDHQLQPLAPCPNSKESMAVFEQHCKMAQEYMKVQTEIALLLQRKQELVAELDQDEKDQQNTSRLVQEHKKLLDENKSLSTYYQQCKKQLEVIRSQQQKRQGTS

[4] = target: Mitogen-activated protein kinase kinase kinase 5 (Homo sapiens) (UniProt Q99683); test: Inhibition of MAP3K5 in human SKCO1 cells at 1 uM after 4 hrs using biotin labeled DIKGDNVLINTYSGVLK probe by mass-spectrometric analysis relative to control; type: cell-based
Sequence of Mitogen-activated protein kinase kinase kinase 5 (Homo sapiens) (Q99683 whole entry): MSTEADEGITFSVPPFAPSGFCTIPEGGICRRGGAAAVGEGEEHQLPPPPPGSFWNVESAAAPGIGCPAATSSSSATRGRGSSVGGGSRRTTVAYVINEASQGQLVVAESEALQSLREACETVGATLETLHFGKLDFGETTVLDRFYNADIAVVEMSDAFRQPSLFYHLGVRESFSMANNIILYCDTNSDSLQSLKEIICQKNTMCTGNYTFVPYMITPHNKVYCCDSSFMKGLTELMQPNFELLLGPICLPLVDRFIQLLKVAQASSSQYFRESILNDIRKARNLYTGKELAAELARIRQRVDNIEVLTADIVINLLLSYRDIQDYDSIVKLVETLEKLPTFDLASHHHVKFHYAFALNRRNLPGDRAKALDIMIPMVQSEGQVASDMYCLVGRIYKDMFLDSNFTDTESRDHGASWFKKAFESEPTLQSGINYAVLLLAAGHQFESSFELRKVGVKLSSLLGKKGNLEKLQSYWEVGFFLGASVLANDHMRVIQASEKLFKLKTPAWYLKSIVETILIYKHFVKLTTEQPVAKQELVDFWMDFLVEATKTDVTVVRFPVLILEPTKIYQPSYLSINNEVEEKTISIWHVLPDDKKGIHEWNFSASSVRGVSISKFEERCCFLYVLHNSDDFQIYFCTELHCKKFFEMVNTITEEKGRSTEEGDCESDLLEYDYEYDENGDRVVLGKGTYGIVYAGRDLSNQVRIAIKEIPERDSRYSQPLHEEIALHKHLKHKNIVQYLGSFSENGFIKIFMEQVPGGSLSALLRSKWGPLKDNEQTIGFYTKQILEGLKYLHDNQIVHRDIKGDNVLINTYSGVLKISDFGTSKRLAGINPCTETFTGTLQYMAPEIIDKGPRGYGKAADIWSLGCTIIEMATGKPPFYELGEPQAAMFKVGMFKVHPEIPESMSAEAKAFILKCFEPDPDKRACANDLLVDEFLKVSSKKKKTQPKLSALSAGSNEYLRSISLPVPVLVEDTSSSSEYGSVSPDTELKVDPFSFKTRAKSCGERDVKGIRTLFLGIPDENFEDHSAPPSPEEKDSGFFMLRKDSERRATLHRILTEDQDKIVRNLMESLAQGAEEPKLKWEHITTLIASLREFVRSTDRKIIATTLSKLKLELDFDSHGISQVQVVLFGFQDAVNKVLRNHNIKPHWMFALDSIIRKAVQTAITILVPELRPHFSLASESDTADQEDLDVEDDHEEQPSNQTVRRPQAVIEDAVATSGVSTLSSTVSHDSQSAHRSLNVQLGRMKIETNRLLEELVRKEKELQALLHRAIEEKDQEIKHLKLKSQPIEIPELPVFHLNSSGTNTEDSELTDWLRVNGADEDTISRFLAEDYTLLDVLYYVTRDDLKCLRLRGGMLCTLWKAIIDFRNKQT

[5] = target: Mitogen-activated protein kinase 9 (Homo sapiens) (UniProt P45984); test: Inhibition of JNK2 in human SKCO1 cells at 1 uM after 4 hrs using biotin labeled DLKPSNIVVK probe by mass-spectrometric analysis relative to control; type: cell-based
Sequence of Mitogen-activated protein kinase 9 (Homo sapiens) (P45984 whole entry, looked up): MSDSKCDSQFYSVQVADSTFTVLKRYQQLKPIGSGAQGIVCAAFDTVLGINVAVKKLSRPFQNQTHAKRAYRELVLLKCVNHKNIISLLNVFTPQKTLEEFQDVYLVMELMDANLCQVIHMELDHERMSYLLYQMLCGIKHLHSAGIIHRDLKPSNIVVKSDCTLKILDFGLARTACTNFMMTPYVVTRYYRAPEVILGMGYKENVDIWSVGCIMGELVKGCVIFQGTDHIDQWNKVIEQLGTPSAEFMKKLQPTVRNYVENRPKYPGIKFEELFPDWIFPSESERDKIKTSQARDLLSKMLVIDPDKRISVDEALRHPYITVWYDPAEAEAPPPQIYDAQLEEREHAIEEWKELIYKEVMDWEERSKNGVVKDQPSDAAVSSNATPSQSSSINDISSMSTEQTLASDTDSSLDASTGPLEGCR

[6] = target: Phosphatidylinositol 5-phosphate 4-kinase type-2 alpha (Homo sapiens) (UniProt P48426); test: Inhibition of PIP4K2A in human SKCO1 cells at 1 uM after 4 hrs using biotin labeled AKELPTLKDNDFINEGQK probe by mass-spectrometric analysis relative to control; type: cell-based
Sequence of Phosphatidylinositol 5-phosphate 4-kinase type-2 alpha (Homo sapiens) (P48426 whole entry): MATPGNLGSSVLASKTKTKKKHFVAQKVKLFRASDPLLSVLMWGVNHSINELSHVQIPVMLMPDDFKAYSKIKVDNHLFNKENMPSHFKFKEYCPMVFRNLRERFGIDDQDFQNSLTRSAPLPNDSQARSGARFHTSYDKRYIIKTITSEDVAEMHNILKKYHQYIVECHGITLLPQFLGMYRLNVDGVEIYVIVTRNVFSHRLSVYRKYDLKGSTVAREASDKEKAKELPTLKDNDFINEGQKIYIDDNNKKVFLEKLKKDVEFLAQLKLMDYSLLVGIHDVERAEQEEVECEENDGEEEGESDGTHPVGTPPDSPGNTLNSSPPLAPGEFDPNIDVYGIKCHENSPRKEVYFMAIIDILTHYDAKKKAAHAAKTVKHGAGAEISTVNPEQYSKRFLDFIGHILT

MOLM-14 = test: Antiproliferative activity against human MOLM14 cells harboring FLT3-ITD mutant at […] to […] nM after 72 hrs by CellTiter-Glo assay; type: functional, cell-based
[7] = target: Mitogen-activated protein kinase kinase kinase kinase 5 (Homo sapiens) (UniProt Q9Y4K4); test: Inhibition of KHS1 in human SKCO1 cells at 1 uM after 4 hrs using biotin labeled NVHTGELAAVKIIK probe by mass-spectrometric analysis relative to control; type: cell-based
Sequence of Mitogen-activated protein kinase kinase kinase kinase 5 (Homo sapiens) (Q9Y4K4 whole entry, looked up): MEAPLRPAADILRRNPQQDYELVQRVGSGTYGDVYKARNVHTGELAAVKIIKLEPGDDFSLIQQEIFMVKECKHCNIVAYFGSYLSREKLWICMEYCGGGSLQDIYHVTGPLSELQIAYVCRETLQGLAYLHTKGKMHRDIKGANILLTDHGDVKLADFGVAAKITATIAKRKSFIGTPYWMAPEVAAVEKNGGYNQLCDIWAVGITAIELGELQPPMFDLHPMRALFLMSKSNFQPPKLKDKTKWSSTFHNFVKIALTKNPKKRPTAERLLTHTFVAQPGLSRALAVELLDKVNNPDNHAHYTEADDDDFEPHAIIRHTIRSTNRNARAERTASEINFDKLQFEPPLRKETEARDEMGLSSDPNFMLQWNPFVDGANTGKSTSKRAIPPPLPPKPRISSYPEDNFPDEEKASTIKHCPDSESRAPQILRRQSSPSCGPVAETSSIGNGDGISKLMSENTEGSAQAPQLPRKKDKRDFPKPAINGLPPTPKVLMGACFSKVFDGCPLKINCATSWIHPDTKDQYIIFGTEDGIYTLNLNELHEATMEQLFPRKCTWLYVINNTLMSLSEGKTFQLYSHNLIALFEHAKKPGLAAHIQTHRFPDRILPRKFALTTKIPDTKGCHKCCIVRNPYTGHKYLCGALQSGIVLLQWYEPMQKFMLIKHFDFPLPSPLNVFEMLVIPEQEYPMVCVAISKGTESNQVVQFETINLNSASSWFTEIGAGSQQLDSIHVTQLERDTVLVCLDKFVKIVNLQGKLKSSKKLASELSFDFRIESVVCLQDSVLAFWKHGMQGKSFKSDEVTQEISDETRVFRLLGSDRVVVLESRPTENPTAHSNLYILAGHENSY

[8] = target: Tyrosine-protein kinase Lck (Homo sapiens) (UniProt P06239); test: Inhibition of LCK in human SKCO1 cells at 1 uM after 4 hrs using biotin labeled EGAKFPIKWTAPEAINYGTFTIK probe by mass-spectrometric analysis relative to control; type: cell-based
Sequence of Tyrosine-protein kinase Lck (Homo sapiens) (P06239 2-509 limits assumed): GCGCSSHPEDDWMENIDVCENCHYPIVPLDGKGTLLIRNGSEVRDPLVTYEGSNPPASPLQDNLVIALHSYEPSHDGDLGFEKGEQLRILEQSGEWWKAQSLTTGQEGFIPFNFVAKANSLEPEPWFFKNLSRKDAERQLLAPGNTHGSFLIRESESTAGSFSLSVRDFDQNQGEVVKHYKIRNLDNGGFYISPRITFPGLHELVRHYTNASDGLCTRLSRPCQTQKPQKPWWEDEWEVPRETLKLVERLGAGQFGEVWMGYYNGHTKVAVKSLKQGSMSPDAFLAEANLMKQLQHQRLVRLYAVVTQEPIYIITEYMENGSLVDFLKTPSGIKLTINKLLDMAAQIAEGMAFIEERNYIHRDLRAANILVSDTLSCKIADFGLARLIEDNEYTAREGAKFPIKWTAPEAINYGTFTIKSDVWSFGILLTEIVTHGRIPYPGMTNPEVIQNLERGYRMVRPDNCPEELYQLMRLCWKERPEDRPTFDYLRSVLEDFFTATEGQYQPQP

[9] = target: T2, Mitogen-activated protein kinase kinase kinase 7 (Homo sapiens) (UniProt O43318); conditions: 0.6 uM
T2 sequence (whole entry): T1 sequence (O43318 whole entry)

[10] = target: T2, Mitogen-activated protein kinase kinase kinase 7 (Homo sapiens); conditions: NCI-H358, 1 uM
[11] = target: Cyclin-dependent kinase 16 (Homo sapiens) (UniProt Q00536); test: Inhibition of PCTAIRE1 in human SKCO1 cells at 1 uM after 4 hrs using biotin labeled SKLTDNLVALKEIR probe by mass-spectrometric analysis relative to control; type: cell-based; how it was run: as §1
SW-620 = test: Antiproliferative activity against human SW620 cells harboring KRAS G12V mutant after 72 hrs by CellTiter-Glo assay; type: functional, cell-based; conditions: SW-620, 72 h
[12] = target: Serine/threonine-protein kinase Nek7 (Homo sapiens) (UniProt Q8TDX7); test: Inhibition of NEK7 in human SKCO1 cells at 1 uM after 4 hrs using biotin labeled DIKPANVFITATGVVK probe by mass-spectrometric analysis relative to control; type: cell-based
Sequence of Serine/threonine-protein kinase Nek7 (Homo sapiens) (Q8TDX7 whole entry, looked up): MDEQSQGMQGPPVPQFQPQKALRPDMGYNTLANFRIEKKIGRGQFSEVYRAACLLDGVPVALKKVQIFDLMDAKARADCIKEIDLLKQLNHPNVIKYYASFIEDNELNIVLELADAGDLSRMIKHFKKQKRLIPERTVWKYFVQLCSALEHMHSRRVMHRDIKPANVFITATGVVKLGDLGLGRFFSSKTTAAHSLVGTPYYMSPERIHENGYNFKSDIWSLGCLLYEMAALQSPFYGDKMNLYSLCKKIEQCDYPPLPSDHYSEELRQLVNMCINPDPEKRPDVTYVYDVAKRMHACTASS

[13] = target: Eukaryotic elongation factor 2 kinase (Homo sapiens) (UniProt O00418); test: Inhibition of eEF2K in human SKCO1 cells at 1 uM after 4 hrs using biotin labeled YIKYNSNSGFVR probe by mass-spectrometric analysis relative to control; type: cell-based
Sequence of Eukaryotic elongation factor 2 kinase (Homo sapiens) (O00418 whole entry): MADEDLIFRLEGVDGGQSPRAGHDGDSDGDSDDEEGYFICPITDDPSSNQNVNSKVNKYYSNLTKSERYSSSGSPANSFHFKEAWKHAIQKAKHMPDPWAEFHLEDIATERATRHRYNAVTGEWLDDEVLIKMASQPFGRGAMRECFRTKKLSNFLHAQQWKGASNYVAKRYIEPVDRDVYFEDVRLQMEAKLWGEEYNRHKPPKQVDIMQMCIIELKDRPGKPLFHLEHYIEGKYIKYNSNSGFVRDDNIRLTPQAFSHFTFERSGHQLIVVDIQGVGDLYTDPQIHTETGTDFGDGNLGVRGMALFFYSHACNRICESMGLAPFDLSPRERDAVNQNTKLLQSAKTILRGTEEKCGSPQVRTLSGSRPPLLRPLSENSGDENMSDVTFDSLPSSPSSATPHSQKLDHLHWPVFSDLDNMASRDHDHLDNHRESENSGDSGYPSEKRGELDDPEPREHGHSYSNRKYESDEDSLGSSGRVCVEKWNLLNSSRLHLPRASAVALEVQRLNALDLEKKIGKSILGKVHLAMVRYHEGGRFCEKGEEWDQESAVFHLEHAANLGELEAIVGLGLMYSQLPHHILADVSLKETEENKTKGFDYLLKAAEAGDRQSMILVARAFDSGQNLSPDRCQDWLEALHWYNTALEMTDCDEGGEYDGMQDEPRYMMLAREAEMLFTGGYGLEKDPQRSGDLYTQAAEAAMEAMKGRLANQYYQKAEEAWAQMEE

[14] = target: Proto-oncogene tyrosine-protein kinase Src (Homo sapiens) (UniProt P12931); test: Inhibition of SRC in human SKCO1 cells at 1 uM after 4 hrs using biotin labeled QGAKFPIKWTAPEAALYGR probe by mass-spectrometric analysis relative to control; type: cell-based
[15] = target: Platelet-derived growth factor receptor beta (Homo sapiens) (UniProt P09619); test: Inhibition of human PDGFRB (582 to 1009 residues) expressed in bacterial expression system assessed as enzyme activity at 1 uM by KINOMEScan assay relative to control; set-up: scale not given: the % may be the effect or the level left
How it was run: (§2)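 In vitro ATP-site competition binding assay across a panel of 456 kinases, with compound tested at 1 and 10 μM.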

[16] = target: Serine/threonine-protein kinase Nek6 (Homo sapiens) (UniProt Q9HC98); test: Inhibition of NEK6 in human SKCO1 cells at 1 uM after 4 hrs using biotin labeled TVALKK probe by mass-spectrometric analysis relative to control; type: cell-based
[17] = target: Receptor tyrosine-protein kinase erbB-2 (Homo sapiens) (UniProt P04626); test: Inhibition of HER2/ErbB2 in human SKCO1 cells at 1 uM after 4 hrs using biotin labeled GIWIPDGENVKIPVAIKVLR probe by mass-spectrometric analysis relative to control; type: cell-based
[18] = target: Serine/threonine-protein kinase 36 (Homo sapiens) (UniProt Q9NRP7); test: Inhibition of human STK36 (1 to 271 residues) expressed in bacterial expression system assessed as enzyme activity at 1 uM by KINOMEScan assay relative to control; set-up: scale not given: the % may be the effect or the level left; how it was run: as §2

SMILES | inhibition [1] [%] | inhibition [2] [%] | Activity (NALM-6) | Activity (HEL) | Activity (U-937) | IC50 [3] [nM] | inhibition [4] [%] | inhibition [5] [%] | inhibition [6] [%] | Activity (MOLM-14) | inhibition [7] [%] | inhibition [8] [%] | inhibition [9] | inhibition [10] | inhibition [11] [%] | IC50 (SW-620) [nM] | inhibition [12] [%] | inhibition [13] [%] | inhibition [14] [%] | inhibition [16] [%] | also measured
C=CC(=O)Nc1ccccc1Nc1nc(Nc2ccc(N3CCN(C)CC3)cc2)ncc1Cl | 2.9 | 70 | inactive | inactive | Active | 50 | 25.5 | 70 | 2 | Active | 14.8 | 0 | Active | Active | -8 |  |  |  |  |  | 
COc1cc(O)c2c(c1)/C=C/C[C@H](O)[C@H](O)C(=O)/C=C\C[C@H](C)OC2=O |  |  |  |  |  |  |  |  | 16.1 |  |  |  | Active | Active |  | 2540 | 4.9 | -7.7 | 8.5 | -9.7 | Activity [15]: 1.5%; inhibition [17]: 14.5%; Activity [18]: 7.1%
C=CC(=O)Nc1ccccc1Oc1nc(Nc2cnn(CCOC)c2)ncc1Cl | -6.1 | 0.8 | inactive | inactive | Active | 2.4 | 10 | 0.8 |  | Active | -4.6 | -2.7 |  |  | -5.2 | 506 | -0.4 | 6.7 | -0.9 | -9.9 | inhibition [17]: -2.2%
